Compounds with a hit are over-represented: about 5.1% of the library has one in this group of screens.
STAT1 blocker = STAT1 signaling inhibitors, primary screen, cell-based, HTS, luciferase reporter. actives 0.35% (n = 200,000). inhibition, % at 5.5 µM. NIH 3T3 STAT1-luciferase reporter, IFN-gamma, luminescence;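 active = inhibition above a set limit, the mean inhibition across all tested compounds plus 3 SD, cut at about 34% in these data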;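 also: 0% = IFN-gamma with DMSO and 100% = IFN-gamma with 300 µM nifuroxazide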
STAT3 blocker = IL-6 driven STAT3 reporter inhibitors, primary screen, U3A cells, luciferase, luminescence, MLSCN library; actives 0.89% (n = 190,000); IL-6 STAT3-luciferase reporter; host cell line lacks STAT1; inhibition, % at 5.5 µM;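 active = inhibition above the mean inhibition across all screened compounds plus 3 SD, cut at about 44% in these data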;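 also: 0% = DMSO only wells and 100% = 100 µM nifuroxazide control wells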
STAT3 act = IL-6 driven STAT3 reporter potentiators, primary screen, U3A cells, luciferase, luminescence, MLSCN library | actives 0.91% (n = 190,000) | AID 871, 2007 | IL-6 STAT3-luciferase reporter; 100% = signal with IL-6 EC80 alone | activation (% of control), % at 5.6 µM;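 active = activation above the screen-wide mean of compound activation plus 3 SD, cut at about 130% in these data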;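 also: 0% = background luminescence of wells with medium and substrate only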
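Assay system – human STAT1-deficient U3A cells with stable STAT3-luciferase reporter · Also added – IL-6 (33 ng/mL) · Schedule – compound 1 h, then IL-6 6 h at 37 °C · Technique – reporter luminescence signal · Evaluation – % activation versus median of IL-6-stimulated wells · Benchmarks – IL-6-only wells as 100% reference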
STAT1 activator = STAT1 signaling activators, primary screen, cell-based, HTS, luciferase reporter; NIH 3T3 STAT1-luciferase reporter, IFN-gamma, luminescence; 100% = IFN-gamma alone, no compound; activation (% of control), % at 5.5 µM; actives 2.6% (n = 200,000); AID 932, 2007;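 active = activation above the screen-wide mean activation plus 3 SD, cut at about 130% in these data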;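 also: raw ratio to IFN-gamma control signal so 100% means no change and 0% no light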
APP 5'UTR act = activators of APP 5'UTR luciferase reporter, primary screen, SH-SY5Y cells; SH-SY5Y APP 5'UTR luciferase reporter, luminescence; zero percent = DMSO vehicle wells; activation, % at 2 µM; actives 1% (n = 190,000); AID 1276, 2008;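 active = activation above a set limit, based on mean plus 3 SD of controls, cut at about 140% in these data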
NF-kB expr up = activators of NF-kB expression in neurons, primary screen, cell-based, HTS; human neuronal cells, NF-kB reporter expression; hits give high values; fold change at 12.5 µM; actives 1.6% (n = 190,000); in the data active = fold change above about 3.3
Active calls of the source: *; . = not tested or not shown.

SMILES	STAT1 blocker	STAT3 blocker	STAT3 act	STAT1 activator	APP 5'UTR act	NF-kB expr up
Cc1cc(NCCO)c2ccccc2n1	12	2	99	89	10	1.1
c1ccc2oc(SCc3nc4ccccc4s3)nc2c1	-42	-41	138*	139*	122	3.1
CCc1ccc(-c2ccc(C(=O)C(F)(F)F)[nH]2)cc1	-26	-7	106	124	179*	4.5*
CCCn1c(SCc2nc3ccccc3s2)n[nH]c1=O	-36	-18	124	134*	119	2.1
CC(=O)Nc1sc(N/N=C\c2cccc(Cl)c2)nc1-c1cccs1	-15	-38	133*	114	11	1
COc1cc(OC)cc(N(C(=O)CNC(=O)c2cccs2)C(C(=O)NCC2CCCO2)c2ccc(OC)c(OC)c2)c1 (configuration not stated)	3	6	97	97	2	1.2
Cc1cc(C)c2nc3nc(C)c(C)cc3c(N)c2c1	-46	-19	122	143*	-4	0.84
CC(=O)c1c(C)nc(-c2ccccc2)nc1N	-18	9	95	114	11	1.5
Clc1ccc(-c2cc(COc3ccccc3)on2)cc1	-35	11	93	132*	42	1.9
Cc1ccc2nc3sc(C(=O)NCc4ccco4)c(N)c3cc2c1	-40	40	70	139*	179*	3.7*
Cc1cc(C(=O)Cn2nc(C(=O)O)c3ccccc3c2=O)c(C)n1-c1ccc(F)cc1	-10	12	93	109	-3	0.87
CC(=O)N1CCc2cc(NC(=O)c3ccc(C)cc3)ccc21	-30	29	78	131*	2	3.6*
N#C/C(=C\c1cccs1)C(=O)NCc1ccccc1	-4	0	99	104	8	1.4
CCn1nccc1C(=O)Nc1ccc(Cl)cn1	-18	4	100	116	13	1.8
C#CCOCCOCCOCCNc1nc(N2CCN(C(=O)[C@H](Cc3cc4ccccc4[nH]3)n3cc([C@@H](N)CC(C)C)nn3)CC2)nc(N2CCN(C(=O)[C@H](Cc3cc4ccccc4[nH]3)n3cc([C@@H](N)CC(C)C)nn3)CC2)n1	1	.	.	101	-3	1
O=C(O)c1ccc2c(=O)n3c(nc2c1)/C(=C/c1cccc(Cl)c1Cl)CCCC3	4	13	87	96	-5	1.3
COc1ccc(Nc2ncnc3ccccc23)cc1	-33	-4	103	129*	52	2.4
CC(C)(C)NC(=O)NC(=O)CSc1nnc(COc2ccccc2Cl)o1	-8	3	102	107	3	1.2
c1csc(C2CCCN2c2nc3nonc3nc2NC2CC2)n1 (configuration not stated)	11	-2	104	88	0	1.3
O=C(O)CSCC(=O)Nc1ccc(C2CCCCC2)cc1	52*	93*	23	52	-67	0.19
COc1ccc(NC(=O)/C=C/c2cccc(F)c2)cn1	-53	-1	101	147*	135*	3.8*
CCCn1c(O)c(C=Nc2ccccc2)sc1=S	-43	8	95	138*	25	1.7
CCCn1c(C)cc(C(=O)CSc2nc3ccccc3c(=O)n2Cc2ccco2)c1C	-22	-8	105	119	121	1.1
Cc1cccc(Cc2ccc(Cl)nn2)c1	-7	2	101	106	25	0.96
CC(C)CC(C(=O)N1CCc2ccccc2C1)N1C(=O)c2ccccc2C1=O (configuration not stated)	9	-36	134*	91	-13	0.83
SMILES	STAT1 blocker	STAT3 blocker	STAT3 act	STAT1 activator	APP 5'UTR act	NF-kB expr up
O=C1CC(N2C(=O)/C(=C/C=C/c3ccccc3)SC2=S)C(=O)N1c1ccccc1 (configuration not stated)	-2	7	96	101	7	1
Cc1ccc(/C=N/NC(=S)N2CCOCC2)cc1	-35	-13	113	131*	64	1.6
Cc1cc(OCc2ccc(C(=O)NN=C3CCCC3)cc2)ccc1Cl	-34	-7	110	130*	-20	1.3
CCOC(=O)C(C)On1c(-c2ccc(Cl)cc2)nc2ccc([N+](=O)[O-])cc21 (configuration not stated)	-36	-8	113	133*	68	5.8*
O=C(CSc1nc2ccc(NC(=O)CSc3nnnn3-c3ccccc3)cc2s1)Nc1ccccc1	-7	16	89	106	11	1.2
CCn1c(C)nc2cc(C(=O)NNS(=O)(=O)c3ccccc3F)ccc21	-12	0	103	110	5	1.5
c1coc(CNc2nc(-c3cccs3)cs2)c1	-31	6	96	127	40	2.5
O=c1c2c(-c3cccs3)csc2ncn1-c1ccc(Br)cc1	2	0	104	98	-9	0.74
CC(=O)c1sc2nc(C)cc(C)c2c1N	-3	20	89	100	-10	1.2
Clc1cccc(Nc2nc(-c3cccnc3)cs2)c1	-45	-64	157*	139*	76	2.6
O=C(NCc1cccnc1)C1COc2ccccc2O1 (configuration not stated)	-10	1	102	109	1	1
O=C(Nc1ccc(Cl)cc1)N1CCC(c2nc(-c3ccccc3Cl)no2)CC1	0	16	88	100	9	1.1
NS(=O)(=O)c1ccc(O)c(NC(=O)c2ccc([N+](=O)[O-])cc2)c1	-7	5	102	106	-1	1.2
CC(C)N1CCC2(CC1)N=C(c1ccc3c(c1)OCO3)CC(c1cc(Cl)ccc1O)N2 (configuration not stated)	15	2	102	86	53	4.7*
O=C(Nc1nnc(-c2cccs2)s1)C1CC1	-34	1	101	130*	27	1.7
CCOc1ccc(CCNC(=O)Cn2ccc3ccccc3c2=O)cc1OCC	1	1	105	97	10	1
O=c1[nH]c(=O)n(Cc2ccco2)c2c1C(C(F)(F)F)(C(F)(F)F)N=C(c1ccc(F)cc1)N2	45*	51*	60	59	-33	0.99
c1ccc(CSc2ccc(-c3cccs3)nn2)nc1	-38	15	94	136*	78	2.5
Cc1ccc(-n2c(SCn3nnc4ccccc4c3=O)nnc2-c2cccnc2)c(C)c1	2	17	91	97	-2	0.52
CN1CCN(Cc2cc(Cl)c3cccnc3c2OC(=O)c2cccs2)CC1	10	-6	108	91	-4	13*
Cc1cccc(/C(N)=N/OC(=O)c2ccc(Br)o2)c1	-32	-24	117	132*	50	2.9
C=CCN=c1scc(C)n1/N=C/c1ccc(O)c(O)c1	-12	20	87	111	8	2
COc1ccc(N2C(=O)C(CC(N)=O)N(NC(=O)CCc3ccccc3)C2=O)cc1 (configuration not stated)	5	3	104	93	14	1
CC(C)Cc1nc2sc3c(=O)n(N)cnc3c2c2c1COC(C)(C)C2	4	-8	105	97	14	0.71

Compound activity deposited in PubChem BioAssay by several laboratories.
